This is a sample that favours compounds with a hit; in the whole collection about 3.1% have one here.
KCNQ1 inh – inhibitors of human KCNQ1 potassium channel. P51787. CHO-K1 KCNQ1, FluxOR thallium flux fluorescence; active compounds read high. B-score at 10 µM. 310,000 tested, 1.3% active. AID 2642;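 active = compounds whose thallium flux B-score, printed positive for inhibition, exceeds three library SD while starting fluorescence stays within three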;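 note: channel opened by potassium depolarization with thallium stimulus after 20 min compound exposure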
Target sequence (P51787 whole entry, looked up): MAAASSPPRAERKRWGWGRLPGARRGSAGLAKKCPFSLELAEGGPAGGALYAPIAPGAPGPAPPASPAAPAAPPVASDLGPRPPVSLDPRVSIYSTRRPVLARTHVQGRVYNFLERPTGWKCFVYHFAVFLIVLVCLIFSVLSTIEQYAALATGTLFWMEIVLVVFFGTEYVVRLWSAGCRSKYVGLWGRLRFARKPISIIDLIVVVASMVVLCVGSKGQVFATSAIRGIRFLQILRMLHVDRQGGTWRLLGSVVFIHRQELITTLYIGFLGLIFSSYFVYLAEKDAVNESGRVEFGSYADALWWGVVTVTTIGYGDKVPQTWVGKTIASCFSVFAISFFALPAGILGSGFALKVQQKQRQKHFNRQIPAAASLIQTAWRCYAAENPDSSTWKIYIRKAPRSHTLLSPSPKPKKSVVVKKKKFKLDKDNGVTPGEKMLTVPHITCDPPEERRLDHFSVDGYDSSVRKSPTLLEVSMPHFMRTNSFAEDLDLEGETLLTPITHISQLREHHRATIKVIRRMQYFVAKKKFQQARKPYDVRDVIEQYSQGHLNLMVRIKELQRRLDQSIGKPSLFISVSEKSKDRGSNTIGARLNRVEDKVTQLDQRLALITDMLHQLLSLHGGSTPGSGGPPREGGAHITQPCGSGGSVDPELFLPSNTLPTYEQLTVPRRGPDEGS
KCNK3 inh – human KCNK3 channel inhibition, primary screen | O14649 | AID 602410 | 340,000 tested, 0.84% active | B-score at 10 µM | CHO-KCNK3 thallium flux, FluxOR fluorescence; active compounds read low;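 active = B-score under library mean minus 4 SD, starting fluorescence ratio at most library mean plus 5 SD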;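 note: more negative B-score means stronger inhibition of thallium flux through KCNK3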
KCNK9 inh – blocks the human KCNK9 two-pore domain potassium channel; Q9NPC2; B-score at 10 µM; HEK293 KCNK9, FluxOR thallium flux fluorescence; active compounds read low; AID 488922; 310,000 tested, 1.2% active;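 active = ratio B-score over 3 SD below the library mean, with starting fluorescence within 5 SD of its mean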;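 note: negative B-score means less thallium flux so channel inhibition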
KCNQ1 pot – potentiators or activators of human KCNQ1 potassium channel. CHO-K1 KCNQ1, thallium flux FluxOR fluorescence; active compounds read high. B-score at 10 µM. 310,000 tested, 0.35% active;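 active = fluorescence ratio B-score, a plate-corrected score, at least three library SD, with initial intensity B-score within 5 SD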
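System: CHO-K1 cells stably expressing KCNQ1 / Medium: assay buffer for compound exposure, DMSO matched across wells / Reagent: thallium- and potassium-containing depolarizing buffer / Compound: one concentration, matched DMSO / Incubation: 20 min compound pretreatment at room temperature / Measured by: kinetic FluxOR fluorescence, 10 s baseline plus 110 s post-stimulus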
hERG rescue – compounds protecting human hERG from proarrhythmic drug block; activation (rescue from dofetilide block), less the hit threshold, % at 10 µM; AID 1511; 310,000 tested, 0.51% active; CHO-hERG, FluxOR thallium flux, dofetilide IC70 present; Q12809;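 active = activation above the mean of controls blocked by dofetilide plus 5 SD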;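 note: thallium influx through hERG after potassium depolarization seen as dye fluorescence rise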
* marks the source's active call; other numbers are inactive results; i = inactive; x = no result given.

SMILES | KCNQ1 inh | KCNK3 inh | KCNK9 inh | KCNQ1 pot | hERG rescue
CCC(C(=O)NCCCc1ccccc1)n1nc(C)c2c(C)n(-c3ccccc3)nc2c1=O (configuration not stated) | i | i | i | i | -9
CO/N=C/c1ccc(N2CCOCC2)c([N+](=O)[O-])c1 | i | i | i | i | -14
COc1ccc(OC)c(S(=O)(=O)N2CCC(NC(=O)c3ccccc3)CC2)c1 | i | i | -7.3* | i | -5
O=C(c1cc(-c2ccccc2)on1)N1CCCC1 | i | i | i | i | 5.0*
O=C(O)c1ccccc1NSc1ccccc1[N+](=O)[O-] | i | i | i | i | -4
CN1CCS/C1=C/C=C1\SC(=S)N(CC(=O)O)C1=O | 14* | i | i | i | -32
Cc1ccc2c(c1)-c1cc(C)nn1C(c1ccc3c(c1)OCO3)N2 (configuration not stated) | i | i | -7.6* | i | -10
CCOC(=O)c1ccccc1NC(=O)c1cn(-c2ccc(C)c(C)c2)c(=O)c2ccccc12 | i | i | i | i | -25
CCCCc1c(O)nc(SCC(=O)N2CCCCC2)n(-c2ccccc2C)c1=O | i | i | i | i | 9.8*
CCN(CC)c1ccc(/C=C(/C#N)c2nc3ccc(C)cc3[nH]2)c(OC(C)C)c1 | 9* | i | i | i | -38
N#Cc1nc(COc2ccccc2F)oc1N1CCCCCC1 | x | i | x | x | x
CCOc1cc(C2Nc3ccccc3C(=O)N2c2ccccc2)c(Br)cc1OCC(=O)O (configuration not stated) | i | i | i | i | -7
CC1(C(=O)CSc2ncn[nH]2)CCC(=O)O1 (configuration not stated) | i | x | i | i | 5.0*
Cc1cc(C(C)(C)C)oc1C(=O)N(CC(=O)NC1CCCC1)c1cccc(C(F)(F)F)c1 | i | -9* | -8* | i | 0
CCOCCCNC(=O)C(NC(=O)Cc1cccs1)c1ccc(C)cc1 (configuration not stated) | i | i | i | i | 12*
CC(C(=O)O)c1ccc(C(=O)c2ccccc2)s1 (configuration not stated) | x | i | x | x | x
CS(=O)(=O)C1=NN2C(=N)/C(=C\c3ccc(OC(=O)c4ccco4)cc3)C(=O)N=C2S1 | i | i | i | i | -10
O=C(NCC1CC1(Cl)Cl)Nc1ccc(Cl)c(Cl)c1 (configuration not stated) | i | i | -8.4* | i | -15
Oc1ccc(Cl)cc1C1=NNC(c2cccs2)C1 (configuration not stated) | i | i | i | 20* | 6.2*
COc1cccc(C2CNC3(CCCC(C)C3)c3[nH]c4ccccc4c32)c1OC (configuration not stated) | i | i | i | i | -5
CCc1ccc(NC(=O)C2CCN(S(=O)(=O)c3ccc4c(c3)NC(=O)C(C)S4)CC2)cc1 (configuration not stated) | i | i | i | i | -11
FC(F)(F)c1cnc2c(c1)[nH]c(=S)n2-c1ccc(Cl)cc1 | i | i | i | i | 5.5*
Cc1cc(Cl)c(S(=O)(=O)N2CCN(c3ccc(F)cc3)CC2)cc1OCC(N)=O | i | i | i | i | 6.0*
COC(=O)c1ccc(C(=O)N=c2sccn2C)cc1 | i | i | i | i | -1
S=C(Nc1ccc(Cl)cc1)NC1CC2CCCC(C1)N2C1CCCC1 (configuration not stated) | i | i | i | i | 5.6*
SMILES | KCNQ1 inh | KCNK3 inh | KCNK9 inh | KCNQ1 pot | hERG rescue
NNc1ccc2c(C(F)(F)F)cc(C(F)(F)F)nc2n1 | i | i | i | i | -5
CCOC(=O)c1csc(NC(=O)Nc2cccc(Cl)c2)n1 | i | i | i | i | -12
COc1cc(C2C(C#N)=C(N)N(Nc3ccccc3)C3=C2C(=O)CC(C)(C)C3)ccc1OCc1ccccc1 (configuration not stated) | i | i | -7.3* | i | -10
Cc1ccc(Cl)cc1N1CCN(S(=O)(=O)c2c(C)noc2C)CC1 | 6* | i | i | i | -2
COc1ccc(C(=O)NC(=O)CSc2nc3nc(C)cc(C)n3n2)cc1 | x | i | x | x | x
FC(F)(F)c1cccc(NC(=S)NNC(=S)NCc2ccccc2)c1 | 7* | i | i | i | -15
OCc1cccnc1 | i | x | i | i | -7
CCOC(=O)CN1C=C(c2ccc3ccccc3n2)C(C[N+](=O)[O-])c2ccccc21 (configuration not stated) | 11* | i | i | i | -26
CN1Cc2sc(NC(=S)NC(=O)c3ccccc3)c(C#N)c2CC1(C)C | 8* | i | i | i | -15
CCOC(=O)c1[nH]c2ccccc2c1NC(=O)NC1CCCCC1 | i | i | i | i | -1
O=C(O)c1ccc(NC(=S)NC(=O)c2ccc3ccccc3c2)cc1 | i | i | i | i | -3
COc1ccc(NC(=O)C2Cc3cc(S(=O)(=O)N4CCCCC4)ccc3N2C(C)=O)cc1Cl (configuration not stated) | i | i | i | i | -10
CCCCn1c(N)nc2ccccc21 | i | i | i | i | 7.5*
COc1ccc2c(c1)CCCC21NC(=O)N(CC(=O)NC(=O)NCc2ccccc2)C1=O (configuration not stated) | i | i | i | i | -18
O=C(c1cnn2c(C(F)(F)F)cc(-c3cccs3)nc12)N1CCN(C(c2ccccc2)c2ccccc2)CC1 | 6* | i | i | i | -12
Cc1cc(C)c(-c2cc(NC(=O)COC(=O)c3ccc(C#N)cc3)n(-c3ccccc3)n2)cc1C | i | i | i | i | -2
CN1CCc2c(OCc3ccc(F)cc3)cccc2C1=O | i | i | i | i | -15
C=CCn1c(=S)[nH]c2ccc(Br)cc2c1=O | i | i | i | 19* | 10*
Cc1cc(C)cc(C(=O)Nc2ccc(NC(=O)c3cccs3)cc2)c1 | i | i | i | i | -7
O=[N+]([O-])c1ccc(S(=O)(=O)Nc2nc(-c3ccccc3)cs2)cc1 | i | i | i | i | -10
O=C(c1ccc2c(c1)OCO2)N(c1ccc(Br)cc1)C1C=CS(=O)(=O)C1 (configuration not stated) | i | i | i | i | -6
CCOC(=O)c1[nH]c2ccccc2c1NC(=O)C1CCCCC1 | i | i | i | i | 4.8*
CSc1ccccc1OCc1cc(C(=O)N2CCNC(=O)C2)no1 | i | i | i | i | -12
O=C(Nc1ccc(Cl)c(Cl)c1)C1=Cc2ccccc2OC1 | 7* | i | i | i | -10
CC(=O)Nc1ccc(S(=O)(=O)N2CCN(c3nc(NC4CCCC4)c4ccccc4n3)CC2)cc1 | 6* | i | i | i | -16
NCCCC(=O)N1c2ccccc2Sc2ccc(Cl)cc21 | i | i | i | i | -3
COc1ccc(C=C2c3ccccc3C(=O)c3ccccc32)c(OC)c1 | i | i | -8.7* | i | -5
